ChEMBL document CHEMBL4613293, “Pyridobenzothiazolones Exert Potent Anti-Dengue Activity by Hampering Multiple Functions of NS5 Polymerase” (ACS Med Chem Lett, 2020)
pEC50, pIC50: −log10 of the molar value. Calls of active or inactive are those of the source. The calls are words filed in the database; no cut-off is given here.

Experiments:
dengue virus type 2 [1] = assay: Inhibition of Dengue virus 2 NS5 assessed as reduction in NS5-3' UTR RNA at 25 uM incubated for 1 hr followed by 3' UTR RNA addition and measured after 20 mins by REMSA
Method in brief: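 RNA electrophoretic mobility shift with DENV NS5 at 1.28 μM and RNA at 0.16 μM (RNA/NS5 1:8), compound at 25 μM, 37 °C. Order of addition: compound, then NS5, then RNA. Band shift from complex formation scored on gel.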

dengue virus type 2 [2] = assay: Inhibition of Dengue virus NS5 RNA-dependent RNA polymerase assessed as reduction in elongation activity at 30 uM incubated for 1 hr relative to control
Method in brief: (§1)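 Purified recombinant full-length DENV2 NS5 polymerase was tested in two formats: primer-independent (de novo initiation) and primer-dependent (elongation). Compound at a single 30 μM; % inhibition reported.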

dengue virus type 4 = assay: Antiviral activity against Dengue virus 4 infected in human HuH7 cells assessed as reduction in virus replication incubated for 48 hrs by plaque reduction assay; type: functional, organism-based; conditions: Huh-7, 48 h
[3] = Cytotoxicity against human HuH7 cells assessed as reduction in cell viability incubated for 48 hrs by CellTiter Glo Luminescent assay; type: cell-based, Huh-7
Method in brief: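 HuH7 viability was read by CellTiter-Glo luminescence in parallel with the infection dose–response. CC50 is the concentration reducing viability by 50%.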

dengue virus type 2 [4] = assay: Antiviral activity against Dengue virus 2 EDEN 3295 infected in human HuH7 cells assessed as reduction in virus replication incubated for 48 hrs by plaque reduction assay; type: functional, organism-based; conditions: EDEN 3295, Huh-7, 48 h
Method in brief: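 DENV2 EDEN 3295 in human hepatoma HuH7 cells, treated 48 h. Infectious virus quantified by plaque assay. Dose–response from 0.01 to 100 μM after an initial 10 μM screen. EC50 is the concentration giving 50% inhibition of replication, reported as average ± SD of two independent experiments.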

Zika virus = assay: Antiviral activity against Zika virus H/PF/2013 infected in human HuH7 cells assessed as reduction in virus replication incubated for 24 hrs by plaque reduction assay; type: functional, organism-based; conditions: H/PF/2013, Huh-7, 24 h
Method in brief: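 ZIKV H/PF/2013 in HuH7 cells, treated 24 h. Titres read by plaque assay. EC50 is the concentration giving 50% inhibition of replication, reported as average ± SD of two independent experiments.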

[5] = Inhibition of Dengue virus NS5 RNA-dependent RNA polymerase assessed as reduction in elongation activity incubated for 1 hr; design: species or system dengue virus type 2
Method in brief: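 Elongation (primer-dependent) activity of purified recombinant full-length DENV2 NS5 was measured over a concentration series with fluorescence read-out. Compound-only wells corrected for autofluorescence. IC50 is 50% inhibition of elongation, average ± SD from one experiment in duplicate.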

dengue virus type 2 [6] = assay: Inhibition of Dengue virus NS5 RNA-dependent RNA polymerase assessed as reduction in de novo initiation activity at 30 uM incubated for 1 hr relative to control; method in brief: as §1
[7] = Inhibition of Dengue virus full length NS2b-NS3/NS5 interaction incubated for 1 hr by ELISA
Method in brief: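 Competitive ELISA measuring DENV NS3–NS5 binding across compound concentrations. IC50 reported as average ± SD from one experiment in duplicate.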

[8] = Selectivity index, ratio of CC50 for human HuH7 cells to EC50 for Dengue virus 2 EDEN 3295 infected in human HuH7 cells; type: toxicity, cell-based; conditions: read-out: Ratio CC50/EC50
Method in brief: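 Selectivity index is CC50 (CellTiter-Glo, HuH7) divided by EC50 (plaque assay, DENV2 EDEN 3295, 48 h, HuH7).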

[9] = Selectivity index, ratio of CC50 for human HuH7 cells to EC50 for Zika virus H/PF/2013 infected in human HuH7 cells; type: toxicity, cell-based; conditions: read-out: Ratio CC50/EC50
Method in brief: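 Selectivity index is CC50 (CellTiter-Glo, HuH7) divided by EC50 (plaque assay, ZIKV H/PF/2013, 24 h, HuH7).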

dengue virus type 3 = assay: Antiviral activity against Dengue virus 3 infected in human HuH7 cells assessed as reduction in virus replication incubated for 48 hrs by plaque reduction assay; type: functional, organism-based; conditions: Huh-7, 48 h
dengue virus type 1 = assay: Antiviral activity against Dengue virus 1 infected in human HuH7 cells assessed as reduction in virus replication incubated for 48 hrs by plaque reduction assay; type: functional, organism-based; conditions: Huh-7, 48 h
dengue virus type 2 [10] = assay: Antiviral activity against Dengue virus 2 EDEN 3295 infected in human HuH7 cells assessed as reduction in viral titer at 10 uM over 10 passage incubated for 72 hrs by resistance development assay relative to control; type: functional; conditions: EDEN 3295, Huh-7, 72 h
Method in brief: (§2)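 Resistance selection: DENV2-infected HuH7 cells were passaged under rising compound concentrations, 72 h per passage, up to P10. P10 viruses (parental or resistant clone) were expanded in C6/36 insect cells. Susceptibility was then tested in HuH7 at a single 10 μM dose, read as viral titer reduction versus control. Two independent experiments in duplicate; average ± SD.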

dengue virus type 2 [11] = assay: Antiviral activity against Dengue virus 2 EDEN 3295 infected in human HuH7 cells assessed as reduction in viral titer over 10 passages incubated for 72 hrs by resistance development assay; type: functional, organism-based; conditions: EDEN 3295, Huh-7, 72 h
Method in brief: (§3)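 Virus came from HuH7 serial passage under increasing compound concentrations (72 h each, to P10) and was expanded in C6/36 cells. P10 parental DENV2 or resistant-clone virus was then tested dose-dependently in HuH7 cells with 48 h compound treatment, measuring viral inhibition. Single experiment with duplicates.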

dengue virus type 2 [12] = assay: Antiviral activity against Dengue virus 2 EDEN 3295 clone 4_R infected in human HuH7 cells assessed as reduction in viral titer at 10 uM over 10 passage incubated for 72 hrs by resistance development assay relative to control; type: functional; conditions: EDEN 3295, Huh-7, 72 h; method in brief: as §2
dengue virus type 2 [13] = assay: Antiviral activity against Dengue virus 2 EDEN 3295 clone 4_R infected in human HuH7 cells assessed as reduction in viral titer over 10 passages incubated for 72 hrs by resistance development assay; type: functional, organism-based; conditions: EDEN 3295, Huh-7, 72 h; method in brief: as §3

| Compound | inhibition (dengue virus type 2 [1]) | inhibition (dengue virus type 2 [2]) [%] | pEC50 (dengue virus type 4) | pEC50 (dengue virus type 2 [4]) | pEC50 (Zika virus) | pIC50 [5] | inhibition (dengue virus type 2 [6]) [%] | pIC50 [7] | pEC50 (dengue virus type 3) | pEC50 (dengue virus type 1) | CC50 at 48 h [3] [µM] | selectivity ratio [8] | selectivity ratio [9] | inhibition at 10 µM (dengue virus type 2 [10]) [%] | pEC50 (dengue virus type 2 [11]) | inhibition at 10 µM (dengue virus type 2 [12]) [%] | pEC50 (dengue virus type 2 [13]) |
| --- | --- | --- | --- | --- | --- | --- | --- | --- | --- | --- | --- | --- | --- | --- | --- | --- | --- |
| Cn1cc(C(=O)N[C@@H](Cc2ccc(O)cc2)C(=O)O)cc(-c2ccccc2)c1=O |  | 70.2 |  |  |  |  | 35.6 |  |  |  |  |  |  |  |  |  |  |
| O=C(O)CCNC(=O)c1cc(-c2ccccc2)c(=O)n2c1sc1ccc(OC3CCCCC3)cc12 | Active | 77.6 | 5.16 | 5.46 | 6.00 | 4.42 |  | 4.63 | 5.11 | 5.15 | > 100 | > 30 | > 100 | 80 | 5.28 | 20 | 4.94 |
| O=C(N[C@@H](Cc1ccc(O)cc1)C(=O)O)c1cc(-c2ccccc2)c(=O)n(-c2cccc(OC3CCCCC3)c2)c1 |  | 72.1 |  |  |  | 4.09 | 36.4 |  |  |  |  |  |  |  |  |  |  |
| C#C[C@@]1(O)[C@H](O)[C@@H](CO)O[C@H]1n1ccc2c(N)ncnc21 |  |  |  | 6.00 | 6.70 |  |  |  |  |  | 100 | 100 | > 100 |  |  |  |  |
| O=C(N[C@@H](Cc1ccc(O)cc1)C(=O)O)c1cc(-c2ccccc2)c(=O)n2c1sc1ccc(OC3CCCCCC3)cc12 |  | 92.1 |  | 5.43 | 5.80 | 5.02 | 30.5 | 4.47 |  |  | 100 | 30 | > 50 |  |  |  |  |

Continued, in another order:

| inhibition (dengue virus type 2 [1]) | inhibition (dengue virus type 2 [2]) [%] | pEC50 (dengue virus type 4) | pEC50 (dengue virus type 2 [4]) | pEC50 (Zika virus) | pIC50 [5] | inhibition (dengue virus type 2 [6]) [%] | pIC50 [7] | pEC50 (dengue virus type 3) | pEC50 (dengue virus type 1) | Compound | CC50 at 48 h [3] [µM] | selectivity ratio [8] | selectivity ratio [9] | inhibition at 10 µM (dengue virus type 2 [10]) [%] | pEC50 (dengue virus type 2 [11]) | inhibition at 10 µM (dengue virus type 2 [12]) [%] | pEC50 (dengue virus type 2 [13]) |
| --- | --- | --- | --- | --- | --- | --- | --- | --- | --- | --- | --- | --- | --- | --- | --- | --- | --- |
| inactive | 6.3 |  |  |  |  |  |  |  |  | O=c1c(-c2ccccc2)ccc2sc3ccc(OC4CCCCC4)cc3n12 |  |  |  |  |  |  |  |
|  | 93 | 5.77 | 5.68 | 6.40 | 5.04 | 40.7 | 4.37 | 5.55 | 5.55 | O=C(N[C@@H](Cc1ccc(O)cc1)C(=O)O)c1cc(-c2ccccc2)c(=O)n2c1sc1ccc(OC3CCCCC3)cc12 | > 100 | > 50 | > 100 |  |  |  |  |
|  | 94.1 | 5.23 | 5.54 | 6.10 | 4.84 | 12.6 | 4.74 | 5.37 | 5.49 | O=C(N[C@@H](Cc1cccc(O)c1)C(=O)O)c1cc(-c2ccccc2)c(=O)n2c1sc1ccc(OC3CCCCC3)cc12 | > 100 | > 30 | > 100 |  |  |  |  |
| inactive | 44.8 |  | 5.74 | 6.00 |  |  |  |  |  | O=C(NCc1ccc(O)cc1)c1cc(-c2ccccc2)c(=O)n2c1sc1ccc(OC3CCCCC3)cc12 | > 100 | > 50 | > 100 |  |  |  |  |
|  | 63.3 |  | 5.72 | 5.74 |  | 10 |  |  |  | O=C(NCCO)c1cc(-c2ccccc2)c(=O)n2c1sc1ccc(OC3CCCCC3)cc12 | 86.3 | 43 | 43 |  |  |  |  |
|  | 31.2 |  |  |  |  |  |  |  |  | O=C(NCc1ccccc1)c1cc(-c2ccccc2)c(=O)n2c1sc1ccc(OC3CCCCC3)cc12 |  |  |  |  |  |  |  |
|  | 97.5 |  |  |  | 4.70 | 44.8 |  |  |  | O=C(N[C@@H](CO)C(=O)O)c1cc(-c2ccccc2)c(=O)n2c1sc1ccc(OC3CCCCC3)cc12 |  |  |  |  |  |  |  |
